ChEMBL document CHEMBL1124560, “New 2-substituted indoloquinone mitomycin analogues” (J Med Chem, 1989)
≈ marks a conversion by molar mass, not a printed value.

What was measured:
[1] = test system: A549; assay: Antitumor activity against A549 human lung carcinoma cell line; format: functional, cell-based
Method in brief: (§1)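 Crystal violet staining of cultured tumour cells. The stain was solubilized in 0.1 M AcOH-EtOH (1:1 v/v) and optical density read at 590 nm. IC50 came from linear regression of the absorbance data. Compounds were in DMSO vehicle; mitomycin C was in DMSO/saline. Indoloquinone values are the mean of two experiments per cell line.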

[2] = test system: B16-F10; assay: Antitumor activity against B16-F10 murine melanoma cell line; format: functional, cell-based; settings: Mus musculus; method in brief: as §1
[3] = test system: P388; assay: Maximum effect against P388 murine leukemia in mice at a dose of 25.6 mg/kg; format: functional, Mus musculus
[4] = test system: HCT-116; assay: Antitumor activity against HCT116 human colon carcinoma cell line; format: functional, cell-based; method in brief: as §1
[5] = Antitumor activity against SW1271 human lung carcinoma cell line; format: functional, cell-based; method in brief: as §1
[6] = test system: B16; assay: Antitumor activity against B16-BN murine melanoma cell line; format: functional, cell-based; settings: Mus musculus; method in brief: as §1
[7] = species on record: Homo sapiens; assay: Antitumor activity against moser human colon carcinoma cell line; format: functional; method in brief: as §1
[8] = test system: A549; assay: Antitumor activity against A549 human lung carcinoma cell line in experiment 1; format: functional, cell-based
Method in brief: (§2)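 Cell growth in A549 and HCT-116 cultures was read by tetrazolium staining, with an IC50 reported for each of two separate experiments.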

[9] = test system: HCT-116; assay: Antitumor activity against HCT116 human colon carcinoma cell line experiment 1; format: functional, cell-based; method in brief: as §2
[10] = test system: A549; assay: Antitumor activity against A549 human lung carcinoma cell line in experiment 2; format: functional, cell-based; method in brief: as §2
[11] = test system: HCT-116; assay: Antitumor activity against HCT116 human colon carcinoma cell line experiment 2; format: functional, cell-based; method in brief: as §2
[12] = test system: P388; assay: Minimum effective dose of compound against P388 murine leukemia in mice; format: functional; settings: Mus musculus, read-out: MED
Method in brief: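 P388 ascites leukemia (10^6 cells) in CDF1 female mice, dosed once on day 1, six mice per dose, saline controls (10). Minimal effective dose defined as dose giving % T/C = 125, from median survival times.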

[13] = test system: P388; assay: Maximum effect on P388 murine leukemia in mice at a dose of 32.0 mg/kg; format: functional, Mus musculus
Method in brief: (§3)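 P388 leukemia, 10^6 ascites cells implanted in CDF1 female mice; single dose on day 1, six mice per dose, 10 saline controls, concurrent mitomycin C control group per experiment. Max effect = % T/C (median survival time treated/control × 100) at optimal dose.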

[14] = test system: P388; assay: Maximum effect on P388 murine leukemia in mice at a dose of 12.8 mg/kg; format: functional, Mus musculus; method in brief: as §3
[15] = Antitumor activity against SW900 human lung carcinoma cell line; format: functional, cell-based; method in brief: as §1
[16] = test system: P388; assay: Maximum effect on P388 murine leukemia in mice at a dose of 6.4 mg/kg; format: functional, Mus musculus
[17] = test system: P388; assay: Maximum effect on P388 murine leukemia in mice at a dose of 51.2 mg/kg; format: functional, Mus musculus
[18] = test system: P388; assay: Maximum effect on P388 murine leukemia in mice at a dose of 25.6 mg/kg

SMILES	IC50 [1]	IC50 [2]	T/C [3]	IC50 [4]	IC50 [5]	IC50 [6]	IC50 [7]	IC50 [8]	IC50 [9]	IC50 [10]	IC50 [11]	minimal effective dose [12]	T/C [13]	T/C [14]	IC50 [15]	T/C [16]	T/C [17]	T/C [18]
CNC(=O)OCc1c2c(n(C)c1COC(=O)NC)C(O)=C(C)C(=N)C2=O	1.6 mg/L (≈ 4.39 µM)	13.3 mg/L (≈ 36.5 µM)	120%	3.7 mg/L (≈ 10.2 µM)	7.9 mg/L (≈ 21.7 µM)	9.5 mg/L (≈ 26.1 µM)	3.1 mg/L (≈ 8.51 µM)	–	–	–	–	–	–	–	–	–	–	–
CNC(=O)OCc1c2c(n(C)c1C(C)OC(C)=O)C(=O)C(C)=C(OC)C2=O (stereo unspecified)	–	–	–	–	–	–	–	0.075 mg/L (≈ 0.198 µM)	0.06 mg/L (≈ 0.159 µM)	0.065 mg/L (≈ 0.172 µM)	0.06 mg/L (≈ 0.159 µM)	–	–	–	–	–	–	–
CNC(=O)OCc1c2c(n(C)c1COC(=O)NC)C(=O)C(C)=C(N1CC1)C2=O	0.03 mg/L (≈ 0.0768 µM)	0.66 mg/L (≈ 1.69 µM)	–	0.17 mg/L (≈ 0.435 µM)	2.7 mg/L (≈ 6.92 µM)	1.6 mg/L (≈ 4.1 µM)	0.13 mg/L (≈ 0.333 µM)	–	–	–	–	14.5 mg/kg	145%	–	–	–	–	–
CNC(=O)OCc1c2c(n(C)c1COC(C)=O)C(=O)C(C)=C(N1CC1)C2=O	< 0.02 mg/L	0.39 mg/L (≈ 1.04 µM)	–	0.065 mg/L (≈ 0.173 µM)	0.73 mg/L (≈ 1.94 µM)	0.27 mg/L (≈ 0.719 µM)	0.035 mg/L (≈ 0.0932 µM)	–	–	–	–	–	–	114%	–	–	–	–
CNC(=O)OCc1c2c(n(C)c1COC(=O)NC)C(=O)C(C)=C(OC)C2=O	–	< 0.03 mg/L	–	< 0.03 mg/L	0.14 mg/L (≈ 0.369 µM)	–	< 0.03 mg/L	–	–	–	–	–	–	–	< 0.03 mg/L	100%	–	–
CNC(=O)OCc1c2c(n(C)c1COC(C)=O)C(=O)C(C)=C(OC)C2=O	–	0.2 mg/L (≈ 0.549 µM)	–	0.065 mg/L (≈ 0.178 µM)	0.47 mg/L (≈ 1.29 µM)	–	0.09 mg/L (≈ 0.247 µM)	–	–	–	–	–	–	–	0.04 mg/L (≈ 0.11 µM)	–	105%	–
CO[C@@]12[C@H](COC(N)=O)C3=C(C(=O)C(C)=C(N)C3=O)N1C[C@@H]1N[C@@H]12 [MITOMYCIN]	0.47 mg/L (≈ 1.41 µM)	1.5 mg/L (≈ 4.49 µM)	–	1.1 mg/L (≈ 3.29 µM)	8.1 mg/L (≈ 24.2 µM)	3.6 mg/L (≈ 10.8 µM)	2.8 mg/L (≈ 8.37 µM)	0.015 mg/L (≈ 0.0449 µM)	0.015 mg/L (≈ 0.0449 µM)	0.08 mg/L (≈ 0.239 µM)	0.01 mg/L (≈ 0.0299 µM)	–	–	–	0.24 mg/L (≈ 0.718 µM)	–	–	–
CNC(=O)OCc1c2c(n(C)c1COC(C)=O)C(O)=C(C)C(=N)C2=O	> 3.1 mg/L	> 31 mg/L	–	> 31 mg/L	> 31 mg/L	14 mg/L (≈ 40.1 µM)	12.8 mg/L (≈ 36.6 µM)	–	–	–	–	–	–	–	–	–	–	105%
